Active and inactive are the calls of the source. No cut-off for these calls is given here.
Key:
[1] = tested on: HCT-116; experiment: Antiproliferative activity against human HCT-116 cells measured after 48 hrs by MTT assay; assay type: functional, cell-based; details: for IC50: HCT-116, 48 h
Summary of the method: (§1)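 Cells exposed to the ligands for 48 h. Viability was read by MTT, and the IC50 was derived from the response.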

[2] = biological target: DNA; experiment: Binding affinity to HP19 DNA (non-G4 DNA) (unknown origin) assessed as dissociation constant measured upto 450 secs by surface plasmon resonance assay; assay type: nucleic-acid assay
Summary of the method: (§2)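 Surface plasmon resonance in buffer at 25 °C. Four G4-mtDNAs (Mito 78, Mito 55, Mito 29, Mito 0.5-16) and the hairpin HP19 served as substrates. Kd was derived from the sensorgrams.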

[3] = biological target: Quadruplex DNA; experiment: Binding affinity to mito 0.5-16 G4 DNA (unknown origin) assessed as dissociation constant measured upto 450 secs by surface plasmon resonance assay; assay type: nucleic-acid assay; summary of the method: as §2
[4] = tested on: HeLa; experiment: Antiproliferative activity against human HeLa cells measured after 48 hrs by MTT assay; assay type: functional, cell-based; summary of the method: as §1
[5] = biological target: Quadruplex DNA; experiment: Binding affinity to mito 78 G4 DNA (unknown origin) assessed as dissociation constant measured upto 450 secs by surface plasmon resonance assay; assay type: nucleic-acid assay
[6] = tested on: HepG2; experiment: Antiproliferative activity against human HepG2 cells measured after 48 hrs by MTT assay; assay type: functional, cell-based; details: HepG2, 48 h; summary of the method: as §1
[7] = tested on: LoVo; experiment: Antiproliferative activity against human LoVo cells measured after 48 hrs by MTT assay; assay type: functional, cell-based; summary of the method: as §1
[8] = biological target: Quadruplex DNA; experiment: Binding affinity to mito 55 G4 DNA (unknown origin) assessed as dissociation constant measured upto 450 secs by surface plasmon resonance assay; assay type: nucleic-acid assay; summary of the method: as §2
[9] = tested on: PANC-1; experiment: Antiproliferative activity against human PANC-1 cells measured after 48 hrs by MTT assay; assay type: functional, cell-based; details: PANC-1, 48 h; summary of the method: as §1
[10] = tested on: MDA-MB-231; experiment: Antiproliferative activity against human MDA-MB-231 cells measured after 48 hrs by MTT assay; assay type: functional, cell-based; details: MDA-MB-231, 48 h; summary of the method: as §1
[11] = (§3) Antiproliferative activity against human BJ cells measured after 48 hrs by MTT assay; assay type: toxicity, cell-based; details: BJ cells; summary of the method: as §1
[12] = biological target: Quadruplex DNA; experiment: Binding affinity to mito 29 G4 DNA (unknown origin) assessed as dissociation constant measured upto 450 secs by surface plasmon resonance assay; assay type: nucleic-acid assay; summary of the method: as §2
[13] = (§4) Antiproliferative activity against human HFF-1 cells measured after 48 hrs by MTT assay; assay type: toxicity, cell-based; details: HFF-1 cells; summary of the method: as §1
[14] = tested on: Quadruplex DNA; experiment: Binding affinity to mito 132 G4 DNA (unknown origin) at 5 uM by fluorescence titration based analysis; assay type: nucleic-acid assay
Summary of the method: (§5)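 Oligonucleotides were pre-annealed at 95 °C for 10 min, then cooled slowly. Ligand (5 uM) was mixed with 20 uM DNA in buffer. Emission was collected over 550–800 nm, and enhancement was taken at 650 nm as F/F0.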

[15] = tested on: Quadruplex DNA; experiment: Binding affinity to mito 56 G4 DNA (unknown origin) at 5 uM by fluorescence titration based analysis; assay type: nucleic-acid assay; summary of the method: as §5
[16] = tested on: Quadruplex DNA; experiment: Binding affinity to mito 05-18 G4 DNA (unknown origin) at 5 uM by fluorescence titration based analysis; assay type: nucleic-acid assay; summary of the method: as §5
[17] = Drug uptake in living human HCT-116 cells assessed as increase in fluorescent signal in subnuclear region at 4 uM incubated for 1 hrs by Hoechst33342 staining based analysis; assay type: ADME, cell-based; details: hct-116, 1 h
[18] = Drug uptake in living human HCT-116 cells at 4 uM incubated for 1 hrs by Hoechst33342 staining based analysis; assay type: ADME, cell-based; details: hct-116, 1 h
[19] = tested on: Quadruplex DNA; experiment: Binding affinity to mito 05-15 G4 DNA (unknown origin) at 5 uM by fluorescence titration based analysis; assay type: nucleic-acid assay; summary of the method: as §5
[20] = tested on: Quadruplex DNA; experiment: Binding affinity to mito 81 G4 DNA (unknown origin) at 5 uM by fluorescence titration based analysis; assay type: nucleic-acid assay
Summary of the method: (§6)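 Fluorescence titration in buffer. Ligand at 5 uM mixed with 20 uM pre-annealed DNA (95 °C for 10 min, slow cooling). Emission collected at 550-800 nm and monitored at 650 nm. Result reported as fold enhancement F/F0 over ligand alone.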

[21] = tested on: BJ; experiment: as §3; assay type: toxicity, cell-based; details: bj, 48 h; summary of the method: as §1
[22] = tested on: Quadruplex DNA; experiment: Binding affinity to mito 78 G4 DNA (unknown origin) at 5 uM by fluorescence titration based analysis; assay type: nucleic-acid assay; summary of the method: as §6
[23] = tested on: Quadruplex DNA; experiment: Binding affinity to mito 29 G4 DNA (unknown origin) at 5 uM by fluorescence titration based analysis; assay type: nucleic-acid assay; summary of the method: as §5
[24] = tested on: HFF-1; experiment: as §4; assay type: toxicity, cell-based; details: hff-1, 48 h, time 48 hrs; summary of the method: as §1

| IC50 [1] [µM] | Kd [2] [µM] | Kd [3] [µM] | IC50 [4] [µM] | Kd [5] [µM] | IC50 [6] [µM] | IC50 [7] [µM] | Kd [8] [µM] | IC50 [9] [µM] | IC50 [10] [µM] | Kd [12] [µM] | SMILES | IC50 at 48 h [11] [µM] | IC50 at 48 h [13] [µM] | other results |
| --- | --- | --- | --- | --- | --- | --- | --- | --- | --- | --- | --- | --- | --- | --- |
| 17.2 | > 2 | 0.11 | 29.5 | 0.03 | > 40 | 15.4 | 0.13 | > 40 | > 40 | 0.14 | CN(C)c1ccc(/C=C/c2ccc3ccccc3[n+]2CCCCCCCC[n+]2c(/C=C/c3ccc(N(C)C)cc3)ccc3ccccc32)cc1 | > 40 | 22.7 | – |
| 27.4 | > 2 | 1.17 | > 40 | 0.07 | > 40 | > 40 | 0.91 | > 40 | > 40 | 0.72 | Cc1ccc(/C=C/c2ccc3ccccc3[n+]2CCCCCCCC[n+]2c(/C=C/c3ccc(C)cc3)ccc3ccccc32)cc1 | > 40 | > 40 | – |
| – | – | – | – | – | – | – | – | – | – | – | C[n+]1c(/C=C/c2ccc(N3CCCCC3)cc2)ccc2ccccc21.[I-] | – | – | Activity [14]: Active; Activity [1]: inactive; Activity [15]: Active; Activity [16]: Active; Drug uptake [17]: Active; Drug uptake [18]: Not Active; Activity [19]: Active; Activity [20]: Active; Activity [21]: Toxic; Activity [22]: Active; Activity [23]: Active; Activity [24]: Toxic |
| 19.8 | > 2 | 0.25 | 23.3 | 0.08 | > 40 | > 40 | 0.61 | > 40 | > 40 | 0.23 | C(=C\c1ccc2ccccc2[n+]1CCCCCCCC[n+]1c(/C=C/c2c[nH]c3ccccc23)ccc2ccccc21)/c1c[nH]c2ccccc12 | > 40 | > 40 | – |
| 29.2 | 1.86 | 0.28 | > 40 | 0.12 | > 40 | 35.4 | 0.47 | > 40 | > 40 | 0.24 | C(=C\c1ccc2ccccc2[n+]1CCCCCCCC[n+]1c(/C=C/c2ccc(N3CCOCC3)cc2)ccc2ccccc21)/c1ccc(N2CCOCC2)cc1 | > 40 | > 40 | – |
| – | – | – | – | – | – | – | – | – | – | – | CCCC[n+]1c(/C=C/c2ccc(N3CCCCC3)cc2)ccc2ccccc21.[I-] | – | – | Activity [14]: Active; Activity [1]: inactive; Activity [15]: Active; Activity [16]: Active; Drug uptake [17]: Active; Drug uptake [18]: Not Active; Activity [19]: Active; Activity [20]: Active; Activity [21]: Toxic; Activity [22]: Active; Activity [23]: Active; Activity [24]: Toxic |
| 8 | > 2 | > 2 | 34.6 | 1.84 | 37.3 | > 40 | 0.22 | > 40 | > 40 | 0.14 | C(=C\c1ccc2ccccc2[n+]1CCCCCCCC[n+]1c(/C=C/c2cc3ccccc3[nH]2)ccc2ccccc21)/c1cc2ccccc2[nH]1 | > 40 | > 40 | – |
| > 40 | > 2 | 1.02 | > 40 | 0.29 | > 40 | > 40 | 0.58 | > 40 | > 40 | 0.5 | C(=C\c1ccc2ccccc2[n+]1CCCCCCCC[n+]1c(/C=C/c2ccccc2)ccc2ccccc21)/c1ccccc1 | > 40 | 28.3 | – |
| 5.4 | > 2 | 0.41 | 22.1 | 0.13 | > 40 | 15 | 0.17 | 20.5 | > 40 | 0.15 | C(=C\c1ccc2ccccc2[n+]1CCCCCCCC[n+]1c(/C=C/c2ccc(N3CCCC3)cc2)ccc2ccccc21)/c1ccc(N2CCCC2)cc1 | 31.4 | 31.1 | – |
| 8.5 | > 2 | 0.96 | 32.1 | 0.02 | 25.3 | > 40 | 0.52 | > 40 | > 40 | 0.21 | CCn1c2ccccc2c2cc(/C=C/c3ccc4ccccc4[n+]3CCCCCCCC[n+]3c(/C=C/c4ccc5c(c4)c4ccccc4n5CC)ccc4ccccc43)ccc21 | > 40 | > 40 | – |
| 24.7 | > 2 | 0.15 | > 40 | 0.05 | > 40 | > 40 | 0.46 | > 40 | > 40 | 0.34 | CSc1ccc(/C=C/c2ccc3ccccc3[n+]2CCCCCCCC[n+]2c(/C=C/c3ccc(SC)cc3)ccc3ccccc32)cc1 | > 40 | 34.7 | – |
